Measured values taken from ChEMBL document CHEMBL1137451, “Synthesis and evaluation of antifungal properties of a series of the novel 2-amino-5-oxo-4-phenyl-5,6,7,8-tetrahydroquinoline-3-carbonitrile and its analogues” (Bioorg Med Chem, 2007).
The source made the active and inactive calls. The calls are words filed in the database; no cut-off is given here.

Assays:
Candida albicans [1] = assay: Antifungal activity against Candida albicans 1 at 60 ug/disc after 24 hrs by disc diffusion method; format: functional; conditions: read-out: IZ
Outline: (§1)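 Yeast suspensions (C. albicans strains 1, 2) and mycelial suspensions (F. oxysporum strains 1, 2; Mucor sp.) spread on YPG (0.3% yeast extract, 0.5% peptone, 1% glucose) or PDA agar. Compound applied on filter-paper discs at the stated amount; 28 °C, 24 h. Read-out is inhibition zone diameter. Controls: 50% v/v DMSO vehicle, cycloheximide, amphotericin B.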

Candida albicans [2] = assay: Antifungal activity against Candida albicans 1 at 40 ug/disc after 24 hrs by disc diffusion method; format: functional; conditions: for zone of inhibition at 40 µg/disc: read-out: IZ; outline: as §1
Candida albicans [3] = assay: Antifungal activity against Candida albicans 1 at 100 ug/disc after 24 hrs by disc diffusion method; format: functional; conditions: read-out: IZ; outline: as §1
Candida albicans [4] = assay: Antifungal activity against Candida albicans 2 at 40 ug/disc after 24 hrs by disc diffusion method; format: functional; conditions: for zone of inhibition at 40 µg/disc: read-out: IZ; outline: as §1
Candida albicans [5] = assay: Antifungal activity against Candida albicans 2 at 60 ug/disc after 24 hrs by disc diffusion method; format: functional; conditions: read-out: IZ; outline: as §1
Candida albicans [6] = assay: Antifungal activity against Candida albicans 2 at 100 ug/disc after 24 hrs by disc diffusion method; format: functional; conditions: read-out: IZ; outline: as §1
Fusarium oxysporum [7] = assay: Antifungal activity against Fusarium oxysporum 1 at 40 ug/disc after 24 hrs by disc diffusion method; format: functional; conditions: for zone of inhibition at 40 µg/disc: read-out: IZ; outline: as §1
Fusarium oxysporum [8] = assay: Antifungal activity against Fusarium oxysporum 1 at 60 ug/disc after 24 hrs by disc diffusion method; format: functional; conditions: for zone of inhibition at 60 µg/disc: read-out: IZ; outline: as §1
Fusarium oxysporum [9] = assay: Antifungal activity against Fusarium oxysporum 1 at 100 ug/disc after 24 hrs by disc diffusion method; format: functional; conditions: read-out: IZ; outline: as §1
Fusarium oxysporum [10] = assay: Antifungal activity against Fusarium oxysporum 2 at 40 ug/disc after 24 hrs by disc diffusion method; format: functional; conditions: for zone of inhibition at 40 µg/disc: read-out: IZ; outline: as §1
Fusarium oxysporum [11] = assay: Antifungal activity against Fusarium oxysporum 2 at 60 ug/disc after 24 hrs by disc diffusion method; format: functional; conditions: for zone of inhibition at 60 µg/disc: read-out: IZ; outline: as §1
Fusarium oxysporum [12] = assay: Antifungal activity against Fusarium oxysporum 2 at 100 ug/disc after 24 hrs by disc diffusion method; format: functional; conditions: read-out: IZ; outline: as §1
Mucor [13] = assay: Antifungal activity against Mucor at 40 ug/disc after 24 hrs by disc diffusion method; format: functional; conditions: for zone of inhibition at 40 µg/disc: read-out: IZ; outline: as §1
Mucor [14] = assay: Antifungal activity against Mucor at 60 ug/disc after 24 hrs by disc diffusion method; format: functional; conditions: for zone of inhibition at 60 µg/disc: read-out: IZ; outline: as §1
Mucor [15] = assay: Antifungal activity against Mucor at 100 ug/disc after 24 hrs by disc diffusion method; format: functional; conditions: for zone of inhibition at 100 µg/disc: read-out: IZ; outline: as §1
Candida albicans [16] = assay: Antifungal activity against Candida albicans 1 after 24 hrs by disc diffusion method; format: functional
Outline: (§2)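 Disc diffusion on Candida albicans strains 1 and 2 (yeast suspension), Fusarium oxysporum strains 1 and 2 and Mucor sp. (mycelial suspension), spread on YPG or PDA agar. Compound at graded amounts per filter-paper disc, 28 °C for 24 h. MIC taken as the lowest amount giving a 2 mm inhibition zone. Controls: 50% v/v DMSO vehicle, cycloheximide, amphotericin B.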

Candida albicans [17] = assay: Antifungal activity against Candida albicans 2 after 24 hrs by disc diffusion method; format: functional; outline: as §2
Fusarium oxysporum [18] = assay: Antifungal activity against Fusarium oxysporum 1 after 24 hrs by disc diffusion method; format: functional; outline: as §2
Fusarium oxysporum [19] = assay: Antifungal activity against Fusarium oxysporum 2 after 24 hrs by disc diffusion method; format: functional; outline: as §2
Mucor [20] = assay: Antifungal activity against Mucor at after 24 hrs by disc diffusion method; format: functional; outline: as §2
Benjaminiella poitrasii [21] = assay: Inhibition of Benjaminiella poitrasii chitin synthase at 4 ug/mL
Outline: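 Chitin synthase from Benjaminiella poitrasii measured with and without compound at 4 µg/ml, using a non-radioactive chitin synthase assay. Nikkomycin Z used as reference.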

Benjaminiella poitrasii [22] = assay: Inhibition of yeast hypha transition at 20 ug/mL after 4 hrs

| SMILES | zone of inhibition at 60 µg/disc (Candida albicans [1]) | zone of inhibition at 100 µg/disc (Candida albicans [3]) | zone of inhibition at 60 µg/disc (Candida albicans [5]) | zone of inhibition at 100 µg/disc (Candida albicans [6]) | Activity (Fusarium oxysporum [7]) | zone of inhibition at 60 µg/disc (Fusarium oxysporum [8]) | zone of inhibition at 100 µg/disc (Fusarium oxysporum [9]) | Activity (Fusarium oxysporum [10]) | zone of inhibition at 60 µg/disc (Fusarium oxysporum [11]) | zone of inhibition at 100 µg/disc (Fusarium oxysporum [12]) | Activity (Mucor [13]) | MIC (Candida albicans [16]) | MIC (Candida albicans [17]) | MIC (Fusarium oxysporum [18]) | MIC (Fusarium oxysporum [19]) | inhibition (Benjaminiella poitrasii [21]) | inhibition at 20 µg/mL (Benjaminiella poitrasii [22]) | Activity (Candida albicans [2]) | Activity (Candida albicans [4]) | Activity (Mucor [14]) | further results |
| --- | --- | --- | --- | --- | --- | --- | --- | --- | --- | --- | --- | --- | --- | --- | --- | --- | --- | --- | --- | --- | --- |
| N#Cc1c(N)nc2c(c1-c1ccc(F)cc1)C(=O)CCC2 | 4 mm | 6 mm | 4 mm | 6 mm | inactive | 3 mm | 7 mm | inactive | 3 mm | 7 mm | inactive | 40 µg/disc | 40 µg/disc | 40 µg/disc | 40 µg/disc | 81% | 95% | – | – | – | zone of inhibition at 40 µg/disc (Candida albicans [2]): 2 mm; zone of inhibition at 40 µg/disc (Candida albicans [4]): 2 mm; zone of inhibition at 60 µg/disc (Mucor [14]): 9 mm; zone of inhibition at 100 µg/disc (Mucor [15]): 12 mm; MIC (Mucor [20]): 60 µg/disc |
| N#Cc1c(N)nc2c(c1-c1cccc(N)c1)C(=O)CCC2 | 3 mm | 6 mm | 3 mm | 6 mm | – | 3 mm | 5 mm | – | 3 mm | 5 mm | – | 60 µg/disc | 60 µg/disc | 40 µg/disc | 40 µg/disc | 76% | 95% | inactive | inactive | – | zone of inhibition at 40 µg/disc (Fusarium oxysporum [7]): 2 mm; zone of inhibition at 40 µg/disc (Fusarium oxysporum [10]): 2 mm; zone of inhibition at 40 µg/disc (Mucor [13]): 5 mm; zone of inhibition at 60 µg/disc (Mucor [14]): 7 mm; zone of inhibition at 100 µg/disc (Mucor [15]): 10 mm; MIC (Mucor [20]): 40 µg/disc |
| CC(=O)N(C(C)=O)c1nc2c(c(-c3ccc(C)cc3)c1C#N)C(=O)CCC2 | 4 mm | 6 mm | 4 mm | 6 mm | inactive | 2 mm | 4 mm | inactive | 2 mm | 4 mm | – | 60 µg/disc | 60 µg/disc | 60 µg/disc | 60 µg/disc | 61% | 90% | inactive | inactive | – | zone of inhibition at 40 µg/disc (Mucor [13]): 3 mm; zone of inhibition at 60 µg/disc (Mucor [14]): 7 mm; zone of inhibition at 100 µg/disc (Mucor [15]): 10 mm; MIC (Mucor [20]): 40 µg/disc |
| N#Cc1c(N)nc2c(c1-c1ccc([N+](=O)[O-])cc1)C(=O)CCC2 | 3 mm | 5 mm | 3 mm | 5 mm | inactive | 2 mm | 3 mm | inactive | 2 mm | 3 mm | inactive | 60 µg/disc | 60 µg/disc | 60 µg/disc | 60 µg/disc | 61% | 95% | inactive | inactive | inactive | Activity (Mucor [15]): inactive |
| N#Cc1c(N)nc2c(c1-c1ccccc1)C(=O)CCC2 | 2 mm | 6 mm | 2 mm | 6 mm | inactive | 3 mm | 6 mm | – | 3 mm | 6 mm | inactive | 60 µg/disc | 60 µg/disc | 60 µg/disc | 60 µg/disc | 66% | 90% | inactive | inactive | inactive | zone of inhibition at 40 µg/disc (Fusarium oxysporum [10]): 3 mm; Activity (Mucor [15]): inactive |
| N#Cc1c(N)nc2c(c1-c1cccc(NC(=O)CCN3CCOCC3)c1)C(=O)CCC2 | 2 mm | 7 mm | 2 mm | 7 mm | – | 3 mm | 5 mm | – | 3 mm | 5 mm | inactive | 40 µg/disc | 40 µg/disc | 40 µg/disc | 40 µg/disc | 61% | 95% | – | – | inactive | zone of inhibition at 40 µg/disc (Candida albicans [2]): 2 mm; zone of inhibition at 40 µg/disc (Candida albicans [4]): 2 mm; zone of inhibition at 40 µg/disc (Fusarium oxysporum [7]): 2 mm; zone of inhibition at 40 µg/disc (Fusarium oxysporum [10]): 2 mm; Activity (Mucor [15]): inactive |
| COc1ccc(NC(=O)Nc2cccc(-c3c(C#N)c(N)nc4c3C(=O)CCC4)c2)cc1 | 3 mm | 6 mm | 3 mm | 6 mm | inactive | – | 2 mm | inactive | – | 2 mm | inactive | 40 µg/disc | 40 µg/disc | 100 µg/disc | 100 µg/disc | 71% | 95% | – | – | inactive | zone of inhibition at 40 µg/disc (Candida albicans [2]): 2 mm; zone of inhibition at 40 µg/disc (Candida albicans [4]): 2 mm; Activity (Fusarium oxysporum [8]): inactive; Activity (Fusarium oxysporum [11]): inactive; Activity (Mucor [15]): inactive |
